Source: PubChem (several laboratories)
Only some compounds are listed: those with a hit (about 1.8% of all), similar ones and a draw of the others.
PREPL inh: inhibits the human prolyl oligopeptidase-like enzyme; recombinant PREPL, fluorescence polarization activity-based probe; inhibition, % at 5.96 µM; AID 2751; Q4J6C6; 0.68% of 320,000 active;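 further: 0% = enzyme with DMSO and 100% = wells lacking enzyme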
Target sequence (Q4J6C6 whole entry, looked up): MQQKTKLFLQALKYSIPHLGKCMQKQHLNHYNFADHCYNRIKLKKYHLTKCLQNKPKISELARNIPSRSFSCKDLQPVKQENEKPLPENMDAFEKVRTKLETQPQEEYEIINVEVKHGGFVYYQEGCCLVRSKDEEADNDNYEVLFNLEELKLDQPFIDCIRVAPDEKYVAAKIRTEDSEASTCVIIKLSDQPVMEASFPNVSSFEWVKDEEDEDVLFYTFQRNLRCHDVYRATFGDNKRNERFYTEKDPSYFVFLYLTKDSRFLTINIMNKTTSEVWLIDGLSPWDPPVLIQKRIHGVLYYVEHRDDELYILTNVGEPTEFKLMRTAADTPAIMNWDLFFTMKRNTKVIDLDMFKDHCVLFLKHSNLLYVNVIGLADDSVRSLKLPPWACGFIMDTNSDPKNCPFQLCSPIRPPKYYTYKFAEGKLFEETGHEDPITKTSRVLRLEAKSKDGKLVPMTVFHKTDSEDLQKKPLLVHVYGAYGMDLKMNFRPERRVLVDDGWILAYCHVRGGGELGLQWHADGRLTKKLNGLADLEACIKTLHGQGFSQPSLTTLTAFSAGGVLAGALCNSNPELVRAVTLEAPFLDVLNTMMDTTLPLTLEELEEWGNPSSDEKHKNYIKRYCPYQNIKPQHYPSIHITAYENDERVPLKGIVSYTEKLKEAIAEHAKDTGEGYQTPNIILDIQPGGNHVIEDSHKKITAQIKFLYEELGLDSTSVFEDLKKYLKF
SKN-1 inh: blocks SKN-1 activity in C. elegans | 0.49% of 360,000 active | AID 624304 | C. elegans VP596 Pgst-4::GFP/RFP ratio, acrylamide-induced, 24 h | inhibition, % at 21.8 µM;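 active means interference check ratio from 0.5 to 1.5 plus GFP to RFP signal ratio inhibition reaching or exceeding a fixed threshold, cut at about 30% in these data, passing the limit was not always enough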
E coli Lon inh: inhibitors of E. coli Lon protease. inhibition, % at 7.94 µM. purified E. coli Lon protease, fluorescence polarization. 0.42% of 360,000 active; in the data active means inhibition above about 13%, passing the limit was not always enough;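 further: 0% = enzyme with probe and DMSO and 100% = no enzyme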
hiPSC survival: enhancers of human iPSC single-cell survival. survival enhancement, % at 20 µM. 0.044% of 360,000 active. AID 602274. hiPSC single-cell survival, ATPlite luminescence; 100% = ROCK inhibitor wells, 0% = DMSO; in the data active means survival enhancement above about 18%;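 further: cells exposed to compounds for 16 hours before the ATP read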
TbMetRS inhib: blocks T. brucei methionyl-tRNA synthetase activity; purified T. brucei MetRS, ATP depletion, Kinase-Glo luminescence; 0.4% of 360,000 active; inhibition, % at 11.9 µM;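 active means inhibition above a per-plate cutoff of the control wells' mean inhibition plus 3 SD, cut at about 5.5% in these data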;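 further: 0% = DMSO wells median and 100% = median of wells with control inhibitor compound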
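Measured by: Kinase-Glo luciferase luminescence reporting remaining unconsumed ATP. Material: purified T. brucei MetRS enzyme. Doses: 11.9 µM compound single dose, 0.9% DMSO. Medium: HEPES buffer containing pyrophosphatase, BSA, spermine, DTT. Times: 15 min preincubation, 2 h reaction, all 25 °C. Reagent: methionine, ATP and bulk E. coli tRNA.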
MT1-MMP act inh: inhibitors of human MT1-MMP activation; P50281; HT1080 RFP-PRO-GFP cells, GFP/RFP ratio fluorescence, overnight; percent of plate control window, DMSO zero; GFP/RFP ratio change, % at 20 µM; 0.061% of 360,000 active; AID 651647;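 active means GFP/RFP ratio change of at least 30% with cell ATP level not reduced by more than half and red fluorescence within 50% of control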
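Read-out: GFP/RFP fluorescence ratio; Test system: RFP-PRO-GFP reporter HT1080 cells; Compound dosing: single-point 20 µM compound, 1% DMSO; Times: overnight compound exposure at 37 °C.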
PREPL confirm: confirmation of human PREPL enzyme inhibitors | shares compounds with PREPL inh | recombinant PREPL, fluorescence polarization activity probe | inhibition, % at 5.96 µM | 67% of 2,000 active;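 further: 0% = protein with DMSO and 100% = wells lacking protein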
Active calls of the source: *; x = not tested or not shown. Unless noted, no stated cut-off is given here; in the data, active means inhibition above about 43%; inactive means the rest.

SMILES	PREPL inh	SKN-1 inh	E coli Lon inh	hiPSC survival	TbMetRS inhib	MT1-MMP act inh	PREPL confirm
Cc1ccc(C(C(=O)NC2CCCC2)N(Cc2ccc3c(c2)OCO3)C(=O)c2snc(C(N)=O)c2N)cc1 (centres undefined)	-2	-2	2	0	-1	-5	x
COc1cc(CNc2ccc(N3CCN(C(C)=O)CC3)cc2)ccc1OCc1ccc(F)cc1	45*	-2	-3	-1	-3	x	40
Cc1cccc(N2CCN(C(=O)c3ccc(Cl)c(S(=O)(=O)N4CCc5ccccc5C4)c3)CC2)c1C	7	6	15	0	0	-11	x
Cc1ccccc1N=C1SC(CC(=O)Nc2ccc3ccccc3c2)C(=O)N1Cc1ccccn1 (centres undefined)	39	8	-9	0	-1	-25	x
CC(C)C[C@@H](C(=O)NC1CCN(Cc2ccccc2)CC1)N1C(=O)N2CCc3c([nH]c4ccccc34)[C@@]2(C)C1=O	44*	-5	-10	-2	-1	-2	33
O=C(Nc1ccc(Cl)cn1)c1ccc2[nH]c(=O)c(=O)[nH]c2c1	11	2	-2	0	0	0	x
C[C@H]1CN([C@@H](C)CO)C(=O)c2cccc(NS(=O)(=O)c3ccc(Cl)cc3)c2O[C@@H]1CN(C)CC1CCCCC1	61*	3	-11	-1	0	3	50*
O=C(COC(=O)c1ccc(C(F)(F)F)cc1)Nc1cccc(S(=O)(=O)NC2=NCCCCC2)c1	46*	19	-10	0	0	0	42
N#CCC(=O)Nc1ncn(Cc2ccccc2Cl)n1	54*	-15	-11	2	-1	3	3
O=C(C1=C[C@@H](c2ccc(Br)cc2)C[C@@H](OCc2ccc(CO)cc2)O1)N1CCN(Cc2ccc3c(c2)OCO3)CC1	45*	-7	-4	1	4	-5	59*
O=C1N[C@@H](Cc2c[nH]c3ccccc23)COC(=O)[C@@H](Cc2ccc(F)cc2)C/C=C\C[C@H]1CC(=O)N(CCO)Cc1ccccc1	62*	12	3	-1	0	-1	53*
COc1cccc(N=Nc2c(N)[nH]n3c(=O)c4c(nc23)CCCC4)c1	59*	3	-31	-1	0	16	57*
Cc1cc(NC(=O)C2(C)CCN2C(C)C)c2ccccc2n1 (centres undefined)	x	-2	3	-3	0	-2	x
C[C@@H]1CN([C@@H](C)CO)C(=O)Cc2cc(NC(=O)Nc3cccc4ccccc34)ccc2O[C@@H]1CN(C)S(C)(=O)=O	45*	11	-1	-1	0	1	43
COc1ccc(N2CCN(C(=O)c3cn(C4CCCC4)c(=O)c4c3c3ccccc3n4C)CC2)cc1	62*	19	-4	-4	-1	-9	61*
CCc1nc2ccc(C(=O)N3CCN(C(=O)c4ccco4)CC3)cn2c1N(C)Cc1ccc(OC)cc1	x	-9	1	2	0	0	x
CC1CCCCN1Cc1c(O)ccc2c(=O)c(-c3nc4ccccc4s3)c(N)oc12 (centres undefined)	51*	81*	-9	-2	-1	1	51*
Cc1ccccc1Cn1c(=N)n(CC(O)c2ccco2)c2ccccc21 (centres undefined)	45*	-2	-5	1	0	3	43
CCN1CCN(S(=O)(=O)c2ccc(Cl)c(C(=O)N(C)Cc3ccccc3)c2)CC1	3	-6	4	0	-1	-1	x
C[C@H](CO)N1C[C@H](C)[C@@H](CN(C)C(=O)Nc2ccc(C(F)(F)F)cc2)Oc2ccc(NC(=O)c3ccncc3)cc2C1=O	51*	-3	-10	4	0	2	46*
Cc1cc(O)ccc1Nc1cc(-c2cccc(N(C)C)c2)ncn1	x	19	-6	-2	0	3	x
CC(=O)c1c(C)oc2c1cc(NS(=O)(=O)c1ccc(C(=O)O)cc1)c1ccccc12	8	-7	3	-1	-1	-5	x
COc1ccc(CC2(CO)CCN(S(=O)(=O)c3cccc4cccnc34)CC2)cc1	51*	2	0	0	0	-3	42
O=C1OC[C@@H]2CCCN2C(=O)[C@@H](CC(=O)N(CCO)Cc2ccccc2)C/C=C\CC[C@H]1Cc1ccc(F)cc1	44*	-17	-7	2	0	-1	30
O=C(Nc1ccccc1)Nc1ccc(F)c([N+](=O)[O-])c1	15	2	-2	2	4	1	x
SMILES	PREPL inh	SKN-1 inh	E coli Lon inh	hiPSC survival	TbMetRS inhib	MT1-MMP act inh	PREPL confirm
C#CCn1cc(/C=N/Nc2nc3ccccc3[nH]2)c2ccccc21	55*	3	-6	-1	9.0*	12	63*
OC(CNC1CCCC1)COCCOc1ccc(Br)cc1 (centres undefined)	46*	-9	-13	-1	-1	2	35
CCN(CC(=O)Nc1ccc(NC(C)=O)cc1)C(=O)c1cc(CN2C(=O)c3ccccc3C2=O)ccc1OC	-3	15	-3	0	0	5	x
COc1ccc(Cl)c(N2CCN(CCCNC(=O)Nc3ccc(C)cc3)CC2)c1	47*	28	-2	3	-1	-5	40
CCOc1cc(/C=C2/C(=N)N3C(=NC2=O)SN=C3S(=O)(=O)CC)ccc1OC(=O)c1ccco1	36	-4	-25	-1	0	-38	x
Cc1cc(N2CCOCC2)nc2ccc(NC(=O)CCC(=O)N3CCN(c4ccc(F)cc4)CC3)cc12	44*	3	1	0	-1	4	39
CCOC(=O)[C@]12CCC=C1N(Cc1cccc3ccccc13)C(=O)[C@H](CC(=O)NCCc1ccccc1OC)C2	x	-3	-3	0	-1	0	x
COc1cc(/C=N\Nc2nc3ccccc3[nH]2)cc(OC)c1OC	43*	3	1	-3	5	10	22
O=C(c1ccc2c(c1)CCN2S(=O)(=O)c1ccccc1)N1CCN(c2ccccc2)CC1	8	2	-15	0	0	2	x
O=C(N/N=C/c1cn(CCOc2ccccc2)c2ccccc12)c1ccncc1	54*	12	12	5	0	2	43
CCN(CC)C(=O)C1=C(C)N(CCCN2CCCC2=O)C(=O)C(CC(=O)NCCCN(C)C)C1 (centres undefined)	x	5	-7	0	-1	2	x
CCCCCOc1ccccc1C(=O)NCCCC(=O)O	3	-8	-1	0	-1	1	x
